This assay has as its target T1, UniProt Q8VGC6.
T1 sequence (whole entry): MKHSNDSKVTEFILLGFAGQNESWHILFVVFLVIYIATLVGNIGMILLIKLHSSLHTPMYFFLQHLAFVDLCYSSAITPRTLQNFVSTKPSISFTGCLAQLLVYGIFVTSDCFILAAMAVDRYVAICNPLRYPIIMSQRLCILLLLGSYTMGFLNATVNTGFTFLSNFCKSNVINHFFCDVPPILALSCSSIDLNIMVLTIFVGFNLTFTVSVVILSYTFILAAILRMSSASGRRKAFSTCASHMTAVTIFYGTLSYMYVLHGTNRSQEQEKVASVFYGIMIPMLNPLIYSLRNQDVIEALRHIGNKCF
To be noted: stereoisomer not certain. Summed up: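 Each receptor–molecule pair is labelled responsive or non-responsive (inactive) according to whether the original authors judged the measured signal statistically different from baseline. The data were taken from the main text and supplementary material of published papers and checked for typos and inconsistencies. Assay methods differed by source, with transient luciferase assays in mammalian cell lines being common.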
Regarding `CCCCCC=CCCC=O`, the “odorant receptor agonist call” value is “inactive”.
Then `C=C(C)C1CC=C(C)CC1` (stereo not drawn), with “inactive”; and `CC(C)CCN`, with “inactive”; and `CNc1ccccc1C(=O)OC`, with “inactive”.
For `Cc1ccc2c(c1)OCC(=O)CO2`, the “odorant receptor agonist call” value is “inactive”.
Then `CCCCCCC(=O)OCCCC`, with “inactive”.
`CCOC(=O)CC(C)C`: the “odorant receptor agonist call” value is “inactive”.
To `OCC=Cc1ccccc1` belongs “inactive”.
To `CC(C)=C1CCC(C)CC1=O` (stereo not drawn) belongs “inactive”; to `CC(=O)C1(C)CC2=C(CCCC2(C)C)CC1C` (stereo not drawn), “inactive”; to `COC(OC)c1ccccc1`, “inactive”.
Then `CC=C(C)C=O`, with “inactive”; and `C=CC(=O)CCCCC`, with “inactive”.
As to `OCCc1ccccc1`, the “odorant receptor agonist call” value is “inactive”.
Then `CC(C)CS`, with “inactive”.
Then `CCCCCC(C)O` (stereo not drawn), with “inactive”; and `CCCCCCC(C)O` (stereo not drawn), with “inactive”.
Then `CCC=CCCCCC=O`, with “inactive”; and `CCN(CC)CC`, with “inactive”; and `COc1ccccc1`, with “inactive”.
Turning to `COc1nccnc1C(C)C`, the “odorant receptor agonist call” value is “inactive”.
To `COc1nccnc1C` belongs “inactive”.
Then `CCc1ccc(O)cc1`, with “inactive”; and `CCCC=O`, with “inactive”.
As to `CC(=O)OCc1ccc2c(c1)OCO2`, the “odorant receptor agonist call” value was “active”.
For `Cc1occc1SSc1ccoc1C`, the “odorant receptor agonist call” value was “inactive”.
To `CCCCCCCCCC=CC=O` belongs “inactive”; to `O=C(OCc1ccccc1)c1ccccc1O`, “inactive”; to `CCc1ncc(C)nc1CC`, “inactive”.
To `CC(=O)OC1(C)CCC23CC1C(C)(C)C2CCC3C` (stereo not drawn) belongs “inactive”; to `CCC=CCCC=CC=O`, “inactive”.
To `CCCCCOC(=O)CCC` belongs “inactive”; to `CCCCCCCCCCCO`, “inactive”; to `CCc1ccccc1O`, “inactive”.
Take `CC(C)=CCCC(C)=CCOC(=O)C(C)C`: the “odorant receptor agonist call” value is “inactive”.
To `CCCCCCCCCCOC(C)=O` belongs “inactive”.
With `CCSCC`, the “odorant receptor agonist call” value is “inactive”.
Then `Cc1ccc(C(C)C)cc1`, with “inactive”.

The values are drawn from the M2OR odorant receptor database.
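Also: active if original authors judged signal statistically different from baseline.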
